According to ChEMBL document CHEMBL5724801, “EUbOPEN Chemogenomics Library - Multiplex” (2024):
Several values for one entry are separate records, joined by “and”; a condition that tells them apart may be missing. Identical values can stand only once.

Tested on: HEK-293T
Test: Multiplex assay against HEK293T
Format: toxicity, cell-based
Conditions: human
Method in brief: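 Live cells were stained at seeding with Hoechst33342, BioTracker Green Microtubule Cytoskeleton Dye, MitoTracker Red and Annexin V Alexa Fluor 680. Following compound addition, they were imaged on a CQ1 microscope at 37°C and 5% CO2 and gated by CellPathfinder machine learning into Hoechst high-intensity objects or normal cells, with normal cells split into healthy, pyknosed or fragmented nuclei and pyknosed cells into mitotic or apoptotic. Tubulin, mitochondrial-mass and membrane-permeability phenotypes are per cents of healthy-nucleus cells.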

[1] = 12 h, 1 µM, compound concentration 1 uM
[2] = 12 h, 10 µM, compound concentration 10 uM
[3] = 24 h, 1 µM, compound concentration 1 uM
[4] = 24 h, 10 µM, compound concentration 10 uM
[5] = 48 h, 1 µM, compound concentration 1 uM
[6] = 48 h, 10 µM, compound concentration 10 uM

Cc1ccc(C(C)(O)c2nc3ccccc3s2)c(C)c1 (stereo not drawn)
Population Apoptotic (%) [1]: 30% and 41% | Population Healthy Nuclei (%) [1]: 72% and 79% | Population Hoechst High Intensity Objects (%) [1]: 4% and 5% | Population Membrane Permeable-Phenotype (%) [1]: 1% and 0% | Population Mitochondria Different-Phenotype (%) [1]: 36% and 63% | Population Mitotic Cells (%) [1]: 70% and 58% | Population Normal (%) [1]: 95% and 94% | Population Pyknosed Nuclei (%) [1]: 8% and 16% | Population Tubulin-Different-Phenotype (%) [1]: 30% and 25% | Total Cell Count [1]: 483 and 308 | Population Apoptotic (%) [2]: 56% and 36% | Population Fragmented Nuclei (%) [2]: 5% and 7% | Population Healthy Nuclei (%) [2]: 82% and 78% | Population Hoechst High Intensity Objects (%) [2]: 8% and 7% | Population Membrane Permeable-Phenotype (%) [2]: 0% | Population Mitochondria Different-Phenotype (%) [2]: 62% and 72% | Population Mitotic Cells (%) [2]: 43% and 63% | Population Normal (%) [2]: 91% and 92% | Population Pyknosed Nuclei (%) [2]: 12% and 13% | Population Tubulin-Different-Phenotype (%) [2]: 44% and 25% | Total Cell Count [2]: 412 and 318 | Population Apoptotic (%) [3]: 26% and 32% | Population Fragmented Nuclei (%) [3]: 18% and 6% | Population Healthy Nuclei (%) [3]: 73% and 85% | Population Hoechst High Intensity Objects (%) [3]: 3% | Population Membrane Permeable-Phenotype (%) [3]: 1% and 0% | Population Mitochondria Different-Phenotype (%) [3]: 15% and 36% | Population Mitotic Cells (%) [3]: 73% and 67% | Population Normal (%) [3]: 96% | Population Pyknosed Nuclei (%) [3]: 8% and 7% | Population Tubulin-Different-Phenotype (%) [3]: 11% and 16% | Total Cell Count [3]: 645 and 447 | Population Apoptotic (%) [4]: 28% and 36% | Population Fragmented Nuclei (%) [4]: 6% and 10% | Population Healthy Nuclei (%) [4]: 82% and 78% | Population Hoechst High Intensity Objects (%) [4]: 8% and 6% | Population Membrane Permeable-Phenotype (%) [4]: 0% | Population Mitochondria Different-Phenotype (%) [4]: 42% and 63% | Population Mitotic Cells (%) [4]: 71% and 63% | Population Normal (%) [4]: 91% and 93% | Population Pyknosed Nuclei (%) [4]: 11% and 10% | Population Tubulin-Different-Phenotype (%) [4]: 34% and 23% | Total Cell Count [4]: 487 and 379 | Population Apoptotic (%) [5]: 17% and 34% | Population Fragmented Nuclei (%) [5]: 20% and 13% | Population Healthy Nuclei (%) [5]: 73% and 78% | Population Hoechst High Intensity Objects (%) [5]: 2% and 3% | Population Membrane Permeable-Phenotype (%) [5]: 1% | Population Mitochondria Different-Phenotype (%) [5]: 15% and 22% | Population Mitotic Cells (%) [5]: 82% and 65% | Population Normal (%) [5]: 97% and 96% | Population Pyknosed Nuclei (%) [5]: 5% and 8% | Population Tubulin-Different-Phenotype (%) [5]: 12% and 11% | Total Cell Count [5]: 964 and 621 | Population Apoptotic (%) [6]: 33% and 50% | Population Fragmented Nuclei (%) [6]: 14% and 13% | Population Healthy Nuclei (%) [6]: 76% and 80% | Population Hoechst High Intensity Objects (%) [6]: 2% and 3% | Population Membrane Permeable-Phenotype (%) [6]: 0% and 1% | Population Mitochondria Different-Phenotype (%) [6]: 28% and 33% | Population Mitotic Cells (%) [6]: 66% and 50% | Population Normal (%) [6]: 97% and 96% | Population Pyknosed Nuclei (%) [6]: 9% and 5% | Population Tubulin-Different-Phenotype (%) [6]: 18% and 13% | Total Cell Count [6]: 713 and 508

COCCn1c(C)c(C)s/c1=N\C(=O)C1C(C)(C)C1(C)C
Population Apoptotic (%) [1]: 37% and 41% | Population Fragmented Nuclei (%) [1]: 10% and 5% | Population Healthy Nuclei (%) [1]: 77% and 82% | Population Hoechst High Intensity Objects (%) [1]: 6% and 4% | Population Membrane Permeable-Phenotype (%) [1]: 0% | Population Mitochondria Different-Phenotype (%) [1]: 45% and 77% | Population Mitotic Cells (%) [1]: 62% and 58% | Population Normal (%) [1]: 93% and 95% | Population Pyknosed Nuclei (%) [1]: 12% | Population Tubulin-Different-Phenotype (%) [1]: 29% and 26% | Total Cell Count [1]: 335 and 304 | Population Apoptotic (%) [2]: 77% and 53% | Population Healthy Nuclei (%) [2]: 52% and 75% | Population Hoechst High Intensity Objects (%) [2]: 18% and 11% | Population Membrane Permeable-Phenotype (%) [2]: 0% | Population Mitochondria Different-Phenotype (%) [2]: 91% and 72% | Population Mitotic Cells (%) [2]: 22% and 46% | Population Normal (%) [2]: 81% and 88% | Population Pyknosed Nuclei (%) [2]: 13% and 16% | Population Tubulin-Different-Phenotype (%) [2]: 67% and 38% | Population Apoptotic (%) [3]: 19% and 35% | Population Fragmented Nuclei (%) [3]: 7% and 8% | Population Healthy Nuclei (%) [3]: 81% | Population Hoechst High Intensity Objects (%) [3]: 4% and 7% | Population Membrane Permeable-Phenotype (%) [3]: 0% | Population Mitochondria Different-Phenotype (%) [3]: 26% and 47% | Population Mitotic Cells (%) [3]: 80% and 64% | Population Normal (%) [3]: 95% and 92% | Population Pyknosed Nuclei (%) [3]: 11% and 10% | Population Tubulin-Different-Phenotype (%) [3]: 20% and 17% | Total Cell Count [3]: 447 and 383 | Population Apoptotic (%) [4]: 71% and 45% | Population Fragmented Nuclei (%) [4]: 30% and 11% | Population Healthy Nuclei (%) [4]: 61% and 75% | Population Hoechst High Intensity Objects (%) [4]: 15% and 7% | Population Membrane Permeable-Phenotype (%) [4]: 0% | Population Mitochondria Different-Phenotype (%) [4]: 53% and 62% | Population Mitotic Cells (%) [4]: 28% and 54% | Population Normal (%) [4]: 84% and 92% | Population Pyknosed Nuclei (%) [4]: 8% and 13% | Population Tubulin-Different-Phenotype (%) [4]: 36% and 30% | Population Apoptotic (%) [5]: 20% and 45% | Population Fragmented Nuclei (%) [5]: 13% and 11% | Population Healthy Nuclei (%) [5]: 75% and 81% | Population Hoechst High Intensity Objects (%) [5]: 3% | Population Membrane Permeable-Phenotype (%) [5]: 0% | Population Mitochondria Different-Phenotype (%) [5]: 22% and 31% | Population Mitotic Cells (%) [5]: 79% and 55% | Population Normal (%) [5]: 96% and 97% | Population Pyknosed Nuclei (%) [5]: 11% and 7% | Population Tubulin-Different-Phenotype (%) [5]: 14% and 12% | Total Cell Count [5]: 649 and 567 | Population Apoptotic (%) [6]: 60% and 38% | Population Fragmented Nuclei (%) [6]: 18% and 13% | Population Healthy Nuclei (%) [6]: 73% and 79% | Population Hoechst High Intensity Objects (%) [6]: 2% and 4% | Population Membrane Permeable-Phenotype (%) [6]: 2% and 0% | Population Mitochondria Different-Phenotype (%) [6]: 30% and 46% | Population Mitotic Cells (%) [6]: 40% and 61% | Population Normal (%) [6]: 97% and 95% | Population Pyknosed Nuclei (%) [6]: 8% and 6% | Population Tubulin-Different-Phenotype (%) [6]: 31% and 24% | Total Cell Count [6]: 191 and 493
